The source made the active and inactive calls. The calls are words filed in the database; no cut-off is given here.
Legend:
Beta-glucuronidase [1] = biological target: T1, Beta-glucuronidase (Homo sapiens, UniProt P08236); assay: Prodrug conversion assessed as recombinant human C-terminal His6-tagged beta-glucuronidase mediated curcumin-glucuronide hydrolysis incubated for 24 hrs by LC-MS analysis; format: ADME; conditions: isolated protein
T1 sequence (P08236 whole entry): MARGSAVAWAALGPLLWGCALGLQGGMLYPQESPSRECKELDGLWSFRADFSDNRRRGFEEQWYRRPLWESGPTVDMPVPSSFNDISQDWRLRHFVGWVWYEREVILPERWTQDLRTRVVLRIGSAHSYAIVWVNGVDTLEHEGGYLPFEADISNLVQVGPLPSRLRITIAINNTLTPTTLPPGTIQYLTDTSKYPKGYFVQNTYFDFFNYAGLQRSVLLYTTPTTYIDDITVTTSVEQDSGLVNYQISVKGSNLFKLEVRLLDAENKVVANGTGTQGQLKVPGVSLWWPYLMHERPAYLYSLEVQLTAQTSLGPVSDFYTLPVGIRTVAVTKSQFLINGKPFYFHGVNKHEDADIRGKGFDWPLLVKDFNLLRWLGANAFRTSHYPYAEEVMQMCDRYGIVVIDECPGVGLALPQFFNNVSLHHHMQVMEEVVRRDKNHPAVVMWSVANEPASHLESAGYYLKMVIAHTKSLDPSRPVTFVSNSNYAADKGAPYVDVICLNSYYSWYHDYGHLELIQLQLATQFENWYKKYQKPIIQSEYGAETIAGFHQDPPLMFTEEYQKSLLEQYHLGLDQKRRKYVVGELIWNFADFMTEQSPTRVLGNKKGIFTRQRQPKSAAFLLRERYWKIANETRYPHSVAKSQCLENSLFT
In short: (§1)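 Recombinant human GUSB or α-klotho, 5 μg/mL (15 nM or 45 nM active enzyme), was incubated with curcumin-glucuronide (459 nM) for 24 h at 37°C at pH 5 in enzyme-optimized buffer. Reactions were stopped with HCl and extracted by HLB. Remaining glucuronide and formed aglycone were measured by LC/MS and expressed as % of enzyme-free control, n=3/group.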

RAW264.7 = assay: Inhibition of RANKL-induced osteoclastogenesis in murine RAW264.7 cells assessed as formation of TRAP positive multinucleated osteoclasts at 30 uM pretreated for 4 hrs followed by RANKL addition measured after 72 hrs; format: functional, cell-based; conditions: Mus musculus
In short: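 RAW 264.7 cells, used within 10 passages, were seeded at 5×10^3/well in DMEM with 10% FBS and allowed to adhere overnight at 37°C. Cells were pretreated 4 h with aglycone curcumin or curcumin-glucuronide, then given RANKL (50 ng/mL final) for 72 h. TRAP-positive multinucleated osteoclasts were counted, n=4/group.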

Klotho = biological target: T2, Klotho (Homo sapiens, UniProt Q9UEF7); assay: Prodrug conversion assessed as recombinant human alpha-klotho mediated curcumin-glucuronide hydrolysis incubated for 24 hrs by LC-MS analysis; format: ADME; in short: as §1
T2 sequence (Q9UEF7 whole entry): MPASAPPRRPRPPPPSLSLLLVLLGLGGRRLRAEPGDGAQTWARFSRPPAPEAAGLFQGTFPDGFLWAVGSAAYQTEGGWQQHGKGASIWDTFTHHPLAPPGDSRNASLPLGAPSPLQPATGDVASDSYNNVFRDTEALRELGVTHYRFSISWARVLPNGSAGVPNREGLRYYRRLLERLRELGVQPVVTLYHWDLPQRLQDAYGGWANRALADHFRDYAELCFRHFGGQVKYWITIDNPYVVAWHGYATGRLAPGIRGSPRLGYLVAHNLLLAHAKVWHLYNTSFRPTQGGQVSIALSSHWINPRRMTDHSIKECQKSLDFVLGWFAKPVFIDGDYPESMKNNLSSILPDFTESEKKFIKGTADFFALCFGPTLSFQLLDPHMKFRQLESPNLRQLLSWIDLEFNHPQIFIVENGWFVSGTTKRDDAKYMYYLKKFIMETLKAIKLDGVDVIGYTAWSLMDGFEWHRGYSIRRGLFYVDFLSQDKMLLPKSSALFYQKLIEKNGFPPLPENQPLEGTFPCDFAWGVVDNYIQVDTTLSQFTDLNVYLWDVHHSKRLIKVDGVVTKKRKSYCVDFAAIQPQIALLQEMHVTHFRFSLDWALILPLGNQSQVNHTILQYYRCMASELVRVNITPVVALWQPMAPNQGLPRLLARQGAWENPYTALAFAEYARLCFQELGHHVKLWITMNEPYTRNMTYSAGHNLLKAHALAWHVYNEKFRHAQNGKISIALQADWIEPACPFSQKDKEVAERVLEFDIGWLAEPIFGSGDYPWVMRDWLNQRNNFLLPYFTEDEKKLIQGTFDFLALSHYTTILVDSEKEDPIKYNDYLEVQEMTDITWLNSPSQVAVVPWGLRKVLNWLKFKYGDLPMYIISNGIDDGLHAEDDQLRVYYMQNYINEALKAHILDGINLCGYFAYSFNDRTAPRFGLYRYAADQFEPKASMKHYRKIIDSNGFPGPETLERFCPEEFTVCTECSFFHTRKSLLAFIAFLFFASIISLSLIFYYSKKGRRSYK

Beta-glucuronidase [2] = biological target: T3, Beta-glucuronidase (Mus musculus, UniProt P12265); assay: Prodrug conversion in C57BL/6J mouse bone marrow assessed as beta-glucuronidase mediated stabilization of aglycone curcumin at 0.5 uM administered via oral gavage incubated for 30 mins followed by resuspension in sodium acetate buffer at pH 5 measured after 2 hrs in presence of saccharolactone by LC-MS analysis; format: ADME; conditions: in vivo, pH 5, 0.5 µM
T3 sequence (P12265 whole entry): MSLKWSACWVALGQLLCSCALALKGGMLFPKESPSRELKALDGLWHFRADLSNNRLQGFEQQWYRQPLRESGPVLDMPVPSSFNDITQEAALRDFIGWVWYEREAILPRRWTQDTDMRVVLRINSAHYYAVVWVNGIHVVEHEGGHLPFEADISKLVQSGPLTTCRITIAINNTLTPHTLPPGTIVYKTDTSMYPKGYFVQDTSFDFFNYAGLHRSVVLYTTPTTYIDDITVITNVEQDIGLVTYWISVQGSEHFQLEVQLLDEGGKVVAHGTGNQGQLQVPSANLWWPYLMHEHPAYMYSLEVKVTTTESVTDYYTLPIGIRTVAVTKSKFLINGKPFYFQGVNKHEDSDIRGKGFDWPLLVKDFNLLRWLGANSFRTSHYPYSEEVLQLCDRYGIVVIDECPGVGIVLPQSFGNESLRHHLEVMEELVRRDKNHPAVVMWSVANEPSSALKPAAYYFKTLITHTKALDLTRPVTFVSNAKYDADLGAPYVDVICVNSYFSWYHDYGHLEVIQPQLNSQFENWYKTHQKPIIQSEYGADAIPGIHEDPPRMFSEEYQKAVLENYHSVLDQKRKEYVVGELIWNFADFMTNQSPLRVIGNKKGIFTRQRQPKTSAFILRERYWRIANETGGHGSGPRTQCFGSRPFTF

Drug metabolism (Beta-glucuronidase [1]): > 99% | Drug metabolism (Klotho): 75% | Drug metabolism (Beta-glucuronidase [2]): Metabolite_Detected
Compound: COc1cc(/C=C/C(=O)CC(=O)/C=C/c2ccc(O[C@@H]3O[C@H](C(=O)O)[C@@H](O)[C@H](O)[C@H]3O)c(OC)c2)ccc1O
inhibition (RAW264.7): inactive

From ChEMBL document CHEMBL4414545, “Beta-Glucuronidase Catalyzes Deconjugation and Activation of Curcumin-Glucuronide in Bone” (J Nat Prod, 2019)
